Active and inactive are the calls of the source. The rule behind the calls is not given here.
How the values were obtained:
H4 [1] = test: Reduction of poly(Q) level in human H4 cells expressing EGFP-Q79-HA after 24 hrs; type: functional, cell-based
In short: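 H4 cells were transiently transfected with an EGFP-Q79-HA expression vector. The medium was replaced 6 h after transfection and compounds were added. Poly(Q) was detected with anti-HA antibody.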

[2] = target: T1, Serine/threonine-protein kinase mTOR (Homo sapiens, UniProt P42345); test: Effect on mTOR phosphorylation in human H4 cells at 0.2 uM after 4 hrs; type: cell-based
In short: (§1)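 H4 cells treated with compound for 4 h; lysates analysed by Western blot using anti-phospho/non-phospho mTOR antibody, with actin as loading control; rapamycin used for comparison. Cells grown in DMEM with 10% FBS, penicillin/streptomycin, 2 mM L-glutamine at 37°C, 5% CO2.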

H4 [3] = test: Increase in light chain 3-GFP+ autophagosome vesicle area per cell in human H4 cells at 0.2 uM after 24 hrs by high throughput fluorescence microscopy relative to control; type: functional
In short: (§2)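 H4 cells stably expressing LC3-GFP, seeded in 96-well plates and exposed to compound for 24 h; screening concentrations were 3–12 μM, with rapamycin 0.22 μM and bafilomycin A1 0.40 μM. Cells fixed in 4% paraformaldehyde and stained with 3 μg/ml DAPI. Number, size and intensity of LC3-GFP spots measured by high-throughput fluorescence microscopy and expressed as percent of DMSO-treated wells. Rapamycin was the positive control. Triplicate wells, mean ± SD; experiments repeated three times.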

H4 [4] = test: Induction of light chain 3-GFP level in human H4 cells at 0.2 uM after 24 hrs by high throughput fluorescence microscopy relative to control; type: functional
H4 [5] = test: Increase in light chain 3-GFP+ autophagosome vesicle intensity per cell in human H4 cells at 0.2 uM after 24 hrs by high throughput fluorescence microscopy relative to control; type: functional; in short: as §2
H4 [6] = test: Increase in FYVE-RFP+ vesicle intensity per cell in human H4 cells after 4 hrs relative to control; type: functional; parameters: concentration or dose not given beside the values
In short: (§3)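 H4 cells stably expressing FYVE-RFP (H4-FYVE), grown in DMEM with 10% FBS, penicillin/streptomycin and 2 mM L-glutamine at 37°C, 5% CO2, seeded in 96-well plates and exposed to compound. Fixed in 4% paraformaldehyde, nuclei stained with 3 μg/ml DAPI, FYVE-RFP+ vesicles quantified by high-throughput fluorescence microscopy against DMSO control. Triplicate wells, mean ± SD.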

H4 [7] = test: Increase in FYVE-RFP+ vesicle intensity per cell in human H4 cells after 8 hrs relative to control; type: functional; parameters: concentration or dose not given beside the values; in short: as §3
H4 [8] = test: Increase in long-lived protein degradation in human H4 cells after 1 hr relative to control; type: functional; parameters: concentration or dose not given beside the values
H4 [9] = test: Increase in long-lived protein degradation in human H4 cells after 2 hrs relative to control; type: functional; parameters: concentration or dose not given beside the values
H4 [10] = test: Increase in long-lived protein degradation in human H4 cells after 4 hrs relative to control; type: functional; parameters: concentration or dose not given beside the values
H4 [11] = test: Increase in long-lived protein degradation in human H4 cells after 24 hrs relative to control; type: functional; parameters: concentration or dose not given beside the values
H4 [12] = test: Increase in ratio of light chain 3 subunit 2 to light chain 3 subunit 1 in human H4 cells at 0.2 uM after 4 hrs by Western blot; type: functional, cell-based
In short: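 H4 cells were treated with each compound for 4 h, then lysed. Lysates were immunoblotted with anti-LC3 antibody, with actin as loading control. LC3II and LC3I bands were compared as an LC3II/LC3I ratio.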

H4 [13] = test: Increase in light chain 3-GFP+ autophagosome vesicle number per cell in human H4 cells at 0.2 uM after 24 hrs by high throughput fluorescence microscopy relative to control; type: functional
In short: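 H4 cells stably expressing LC3-GFP were grown in DMEM with 10% FBS and 2 mM L-glutamine at 37°C, 5% CO2. They were exposed to each compound for 24 h, with DMSO as negative and rapamycin as positive control. Cells were then fixed in 4% paraformaldehyde and stained with 3 μg/ml DAPI. High-throughput fluorescence imaging scored LC3-GFP spot number, size and intensity, expressed relative to DMSO. Mean ± SD of triplicates; experiments repeated three times.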

H4 [14] = test: Increase in light chain 3-GFP+ autophagosome vesicle number per cell in human H4 cells at 6.1 uM after 24 hrs by high throughput fluorescence microscopy relative to control; type: functional
In short: (§4)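 H4 cells stably expressing LC3-GFP, kept in DMEM/10% FBS at 37°C, 5% CO2, were seeded in 96-well plates and exposed to compound for 24 h. Cells were then fixed in 4% paraformaldehyde and stained with 3 μg/ml DAPI. Automated fluorescence microscopy scored the number, size and intensity of LC3-GFP spots. Values are percent of DMSO wells, in triplicate, mean ± SD. Rapamycin served as positive control.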

H4 [15] = test: Increase in light chain 3-GFP+ autophagosome vesicle area per cell in human H4 cells at 6.1 uM after 24 hrs by high throughput fluorescence microscopy relative to control; type: functional
In short: (§5)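 H4 cells stably expressing LC3-GFP, seeded in 96-well plates and exposed to compound for 24 h; fixed in 4% paraformaldehyde, nuclei stained with 3 μg/ml DAPI. Automated fluorescence microscopy scored number, size and intensity of LC3-GFP spots; values expressed relative to DMSO-treated wells, rapamycin positive control. Triplicate wells, mean ± SD; experiments repeated three times.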

H4 [16] = test: Increase in light chain 3-GFP+ autophagosome vesicle intensity per cell in human H4 cells at 6.1 uM after 24 hrs by high throughput fluorescence microscopy relative to control; type: functional; in short: as §5
H4 [17] = test: Effect on FYVE-RFP+ vesicle intensity per cell in human H4 cells after 2 hrs relative to control; type: functional; parameters: concentration or dose not given beside the values; in short: as §3
H4 [18] = test: Effect on FYVE-RFP+ vesicle intensity per cell in human H4 cells after 4 hrs relative to control; type: functional; parameters: concentration or dose not given beside the values; in short: as §3
H4 [19] = test: Effect on FYVE-RFP+ vesicle intensity per cell in human H4 cells after 8 hrs relative to control; type: functional; parameters: concentration or dose not given beside the values; in short: as §3
H4 [20] = test: Induction of light chain 3-GFP level in human H4 cells at 6.1 uM after 24 hrs by high throughput fluorescence microscopy relative to control; type: functional; in short: as §4
H4 [21] = test: Increase in ratio of light chain 3 subunit 2 to light chain 3 subunit 1 in human H4 cells at 5.4 uM after 4 hrs by Western blot; type: functional, cell-based
In short: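 H4 cells were exposed to compound for 4 h, then lysed. Lysates were blotted with anti-LC3 antibody, with actin as loading control, and the LC3II/LC3I band ratio was taken.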

H4 [22] = test: Increase in light chain 3-GFP+ autophagosome vesicle area per cell in human H4 cells at 5.4 uM after 24 hrs by high throughput fluorescence microscopy relative to control; type: functional; in short: as §5
[23] = target: T1, Serine/threonine-protein kinase mTOR; test: Effect on mTOR phosphorylation in human H4 cells at 5.4 uM after 4 hrs; type: cell-based; in short: as §1
H4 [24] = test: Increase in light chain 3-GFP+ autophagosome vesicle intensity per cell in human H4 cells at 5.4 uM after 24 hrs by high throughput fluorescence microscopy relative to control; type: functional; in short: as §5
H4 [25] = test: Increase in light chain 3-GFP+ autophagosome vesicle number per cell in human H4 cells at 5.4 uM after 24 hrs by high throughput fluorescence microscopy relative to control; type: functional; in short: as §4
H4 [26] = test: Induction of light chain 3-GFP level in human H4 cells at 5.4 uM after 24 hrs by high throughput fluorescence microscopy relative to control; type: functional; in short: as §4

Row | SMILES | Activity (H4 [1]) | Activity (H4 [8]) [%] | Activity (H4 [9]) [%] | Activity (H4 [10]) [%] | Activity (H4 [11]) [%] | Activity (H4 [17]) [%] | Activity (H4 [18]) [%] | Activity (H4 [19]) [%] | also measured
1 | CO[C@H]1C[C@@H]2CC[C@@H](C)[C@@](O)(O2)C(=O)C(=O)N2CCCC[C@H]2C(=O)O[C@H]([C@H](C)C[C@@H]2CC[C@@H](O)[C@H](OC)C2)CC(=O)[C@H](C)/C=C(\C)[C@@H](O)[C@@H](OC)C(=O)[C@H](C)C[C@H](C)/C=C/C=C/C=C/1C [SIROLIMUS] | Dose-dependent effect | 159.89 | 171.67 | 149.89 | 165.87 |  |  |  | AC50 [2]: Not Active; Activity (H4 [3]): 259.68%; Activity (H4 [4]): 88.62%; Activity (H4 [5]): 285.38%; Activity (H4 [6]): 131.41%; Activity (H4 [7]): 152.35%; Activity (H4 [12]): Active; Activity (H4 [13]): 205.66%
2 | CC1=C2C[C@H]3[C@@H](CC=C4C[C@@H](O)CC[C@@]43C)[C@@H]2CC[C@]12O[C@@H]1C[C@H](C)CN[C@H]1[C@H]2C [CYCLOPAMINE] |  | 91.74 | 111.02 | 109.69 | 103.97 | 108.75 | 75.21 | 96.38 | Activity (H4 [14]): 313.88%; Activity (H4 [15]): 511.72%; Activity (H4 [16]): 1564.12%; Activity (H4 [20]): 110.76%
3 | O=c1[nH]c2ccccc2n1C1CCN(CCCC(c2ccc(F)cc2)c2ccc(F)cc2)CC1 [PIMOZIDE] | Dose-dependent effect | 129.13 | 155.8 | 152.01 | 162.47 | 94.42 | 103.96 | 73.64 | Activity (H4 [21]): Active; Activity (H4 [22]): 290.43%; Activity [23]: inactive; Activity (H4 [24]): 447.75%; Activity (H4 [25]): 218.96%; Activity (H4 [26]): 127.14%
